{"source": "paper PMC8178754", "about": "(The Journal of Cell Biology, 2021)", "molecules": {"B1": {"name": "FITC-Ulp2-KIM peptide (Ulp2-927-937) (peptide)", "peptide": "DDSDVNLIGSS", "modifications": "FITC-AHA on the N-terminus (FITC-AHA-DDSDVNLIGSS)"}, "B2": {"name": "GST-Ulp2-927-937 (peptide)", "chain": "DDSDVNLIGSS"}, "B3": {"name": "GST-Ulp2-927-937 N932A (peptide)", "chain": "DDSDVALIGSS"}, "B4": {"name": "GST-Ulp2-KIM 1DA-1 (Ulp2-D927A) (peptide)", "chain": "ADSDVNLIGSS"}, "B5": {"name": "GST-Ulp2-KIM: GST fusion of the Ulp2 kinetochore interaction motif (KIM) (protein)", "chain": "MSARKRKFNSLKPLDTLNSSRASSPRSSASLPPKRYNTFRKDPKIVDHLNNASTKDFLPVLSMNSESKRQIELSDNDVDNNDEGEGVNSGCSDQDFEPLQSSPLKRHSSLKSTSNGLLFQMSNNLGNGSPEPAVASTSPNGSIISTKLNLNGQFSCVDSKTLRIYRHKAPCIMTFVSDHNHPKFSLYFQQSVIYNSQVNLLDDVELIILDKKNSFMAIILKDLKKVKMILDVNNSSININTNILIWSTASSASNKKIKSIKRFLLMSYSSSIKVEILDHKEQILERLKHLIHPISSSSPSLNMERAINSTKNAFDSLRLKKTKLSTNDDESPQIHTHFLSNKPHGLQSLTKRTRIASLGKKEHSISVPKSNISPSDFYNTNGTETLQSHAVSQLRRSNRFKDVSDPANSNSNSEFDDATTEFETPELFKPSLCYKFNDGSSYTITNQDFKCLFNKDWVNDSILDFFTKFYIESSIEKSIIKREQVHLMSSFFYTKLISNPADYYSNVKKWVNNTDLFSKKYVVIPINISYHWFSCIITNLDAILDFHQNKDKNDAINSDEISINNPLVNILTFDSLRQTHSREIDPIKEFLISYALDKYSIQLDKTQIKMKTCPVPQQPNMSDCGVHVILNIRKFFENPVETIDVWKNSKIKSKHFTAKMINKYFDKNERNSARKNLRHTLKLLQLNYISYLKKENLYEEVMQMEEKKSTNINNNENYDDDDEEIQIIENIDQSSKDNNAQLTSEPPCSRSSSISTTEREPTELHNSVVRQPTGEIITDNEDPVRAASPETASVSPPIRHNILKSSSPFISESANETEQEEFTSPYFGRPSLKTRAKQFEGVSSPIKNDQALSSTHDIMMPSPKPKRIYPSKKIPQLSSHVQSLSTDSMERQSSPNNTNIVISDTEQDSRLGVNSESKNTSGIVNRDDSDVNLIGSSLPNVAEKNHDNTQESNGNNDSLGKILQNVDKELNEKLVDIDDVAFSSPTRGIPRTSATSKGSNAQLLSNYGDENNQSQDSVWDEGRDNPILLEDEDP"}, "B6": {"name": "Ulp2: nuclear enzyme that removes SUMO chains from modified substrates; in pulldown represented by GST-Ulp2-KIM bait (protein, UniProt P40537 1-1034, looked up)", "Ubiquitin-like-specific …": "MSARKRKFNSLKPLDTLNSSRASSPRSSASLPPKRYNTFRKDPKIVDHLNNASTKDFLPVLSMNSESKRQIELSDNDVDNNDEGEGVNSGCSDQDFEPLQSSPLKRHSSLKSTSNGLLFQMSNNLGNGSPEPAVASTSPNGSIISTKLNLNGQFSCVDSKTLRIYRHKAPCIMTFVSDHNHPKFSLYFQQSVIYNSQVNLLDDVELIILDKKNSFMAIILKDLKKVKMILDVNNSSININTNILIWSTASSASNKKIKSIKRFLLMSYSSSIKVEILDHKEQILERLKHLIHPISSSSPSLNMERAINSTKNAFDSLRLKKTKLSTNDDESPQIHTHFLSNKPHGLQSLTKRTRIASLGKKEHSISVPKSNISPSDFYNTNGTETLQSHAVSQLRRSNRFKDVSDPANSNSNSEFDDATTEFETPELFKPSLCYKFNDGSSYTITNQDFKCLFNKDWVNDSILDFFTKFYIESSIEKSIIKREQVHLMSSFFYTKLISNPADYYSNVKKWVNNTDLFSKKYVVIPINISYHWFSCIITNLDAILDFHQNKDKNDAINSDEISINNPLVNILTFDSLRQTHSREIDPIKEFLISYALDKYSIQLDKTQIKMKTCPVPQQPNMSDCGVHVILNIRKFFENPVETIDVWKNSKIKSKHFTAKMINKYFDKNERNSARKNLRHTLKLLQLNYISYLKKENLYEEVMQMEEKKSTNINNNENYDDDDEEIQIIENIDQSSKDNNAQLTSEPPCSRSSSISTTEREPTELHNSVVRQPTGEIITDNEDPVRAASPETASVSPPIRHNILKSSSPFISESANETEQEEFTSPYFGRPSLKTRAKQFEGVSSPIKNDQALSSTHDIMMPSPKPKRIYPSKKIPQLSSHVQSLSTDSMERQSSPNNTNIVISDTEQDSRLGVNSESKNTSGIVNRDDSDVNLIGSSLPNVAEKNHDNTQESNGNNDSLGKILQNVDKELNEKLVDIDDVAFSSPTRGIPRTSATSKGSNAQLLSNYGDENNQSQDSVWDEGRDNPILLEDEDP"}}, "key": {"[1]": {"test_system": "ctf3-2A ulp2–SIM-3A double mutant cells", "experiment": "Spot assay, growth of mutant strains under chemical stress", "assay_type": "cell-based, yeast", "conditions": "10-fold serial dilutions, 30°C, 2 or 3 d", "in_short": "(§1)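 Strains were built by lithium acetate integration of PCR products and verified by sequencing or PCR. Cells were grown in YPD to OD600 ~1 and diluted to OD600 0.2. 10-fold serial dilutions in sterile water, 5 µl each, were spotted on YPD or YPD with hydroxyurea at indicated concentrations. Plates were incubated 2 or 3 d at 30°C, then imaged.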"}, "ctf3-2A cells": {"test_system": "ctf3-2A cells", "experiment": "Spot assay, growth of mutant strains under chemical stress", "assay_type": "cell-based, yeast", "conditions": "10-fold serial dilutions, 30°C, 2 or 3 d; effects modest", "in_short": "as §1"}, "[2]": {"test_system": "cells lacking both Ulp2–kinetochore interactions (KIM-Ctf3 and SIM-SUMO)", "experiment": "Growth under chemical stress, cells lacking both Ulp2–kinetochore interactions", "assay_type": "cell-based, yeast", "conditions": "KIM-Ctf3 and SIM-SUMO interactions both absent", "in_short": "as §1"}, "[3]": {"test_system": "ulp2–KIM-3A and ctf3-2A cells", "experiment": "Spot assay, growth of mutant strains under chemical stress", "assay_type": "cell-based, yeast", "conditions": "YPD + hydroxyurea; 10-fold dilution series", "in_short": "as §1"}, "[4]": {"molecular_target": "T1, Ctf3 complex (Ctf3, Mcm16, Mcm22) (yeast, UniProt Q12748;Q12262;P47167)", "T1 sequence (Q12748 whole entry, chain 1 of 3)": "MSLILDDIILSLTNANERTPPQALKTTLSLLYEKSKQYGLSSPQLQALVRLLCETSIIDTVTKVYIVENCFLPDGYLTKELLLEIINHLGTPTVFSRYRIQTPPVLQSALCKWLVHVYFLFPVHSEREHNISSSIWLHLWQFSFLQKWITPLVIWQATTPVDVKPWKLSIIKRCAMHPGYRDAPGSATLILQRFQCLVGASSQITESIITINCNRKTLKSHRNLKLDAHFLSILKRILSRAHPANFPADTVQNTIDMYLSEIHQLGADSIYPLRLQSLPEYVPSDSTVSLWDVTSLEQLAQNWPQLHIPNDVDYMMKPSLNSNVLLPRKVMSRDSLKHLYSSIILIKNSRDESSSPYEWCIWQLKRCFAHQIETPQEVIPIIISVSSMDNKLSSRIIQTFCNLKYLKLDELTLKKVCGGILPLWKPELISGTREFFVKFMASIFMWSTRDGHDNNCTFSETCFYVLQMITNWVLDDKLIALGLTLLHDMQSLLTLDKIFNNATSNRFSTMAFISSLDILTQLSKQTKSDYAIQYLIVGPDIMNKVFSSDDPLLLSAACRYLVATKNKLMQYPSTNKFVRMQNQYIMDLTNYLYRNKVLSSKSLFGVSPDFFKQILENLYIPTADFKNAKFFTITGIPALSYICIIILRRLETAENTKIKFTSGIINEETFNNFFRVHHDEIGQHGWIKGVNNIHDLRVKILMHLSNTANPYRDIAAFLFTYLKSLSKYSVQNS", "T1 sequence (Q12262 whole entry, chain 2 of 3)": "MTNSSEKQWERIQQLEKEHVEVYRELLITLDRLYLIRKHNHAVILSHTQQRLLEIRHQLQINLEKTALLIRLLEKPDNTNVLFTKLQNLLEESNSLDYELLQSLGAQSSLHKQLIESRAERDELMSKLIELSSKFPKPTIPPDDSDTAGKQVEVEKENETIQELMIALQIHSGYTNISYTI", "T1 sequence (P47167 whole entry, chain 3 of 3)": "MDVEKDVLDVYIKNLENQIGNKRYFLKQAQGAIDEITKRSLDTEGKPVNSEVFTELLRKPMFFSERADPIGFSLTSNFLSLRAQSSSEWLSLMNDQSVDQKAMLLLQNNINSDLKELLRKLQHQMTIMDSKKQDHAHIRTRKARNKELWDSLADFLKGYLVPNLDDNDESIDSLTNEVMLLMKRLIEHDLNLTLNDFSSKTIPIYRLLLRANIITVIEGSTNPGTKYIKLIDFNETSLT", "experiment": "fluorescence polarisation"}, "[5]": {"molecular_target": "T1, Ctf3 complex (Ctf3, Mcm16, Mcm22)", "experiment": "pull-down"}, "[6]": {"test_system": "Ctf3-2A (Ctf3–R594A,K596A)", "experiment": "GST pulldown with Ctf3-2A", "assay_type": "binding, yeast", "conditions": "Fig. S2 A, 20 mM Tris, pH 8.5, 150 mM NaCl"}, "Ctf3": {"test_system": "Ctf3", "experiment": "GST-Ulp2-KIM pulldown from yeast cell extracts, Ctf3", "assay_type": "binding", "conditions": "immobilized GST-Ulp2-KIM as bait; anti–Protein A blot"}}}
{"molecule": "CCCCNC(=O)n1c(NC(=O)OC)nc2ccccc21", "note": "[benomyl]", "values": [{"measurement": "sensitivity of ctf3-2A ulp2–SIM-3A double mutant cells", "setting": "[1]", "value": "pronounced"}, {"measurement": "sensitivity of ctf3-2A cells", "setting": "ctf3-2A cells", "value": "sensitizes cells to hydroxyurea and benomyl"}, {"measurement": "viability/sensitivity of cells lacking both Ulp2–kinetochore interactions", "setting": "[2]", "value": "Compromised viability"}]}
{"molecule": "NC(=O)NO", "note": "[hydroxyurea]", "values": [{"measurement": "sensitivity of ctf3-2A ulp2–SIM-3A double mutant cells", "setting": "[1]", "value": "pronounced"}, {"measurement": "sensitivity of ctf3-2A cells", "setting": "ctf3-2A cells", "value": "sensitizes cells to hydroxyurea"}, {"measurement": "sensitivity of ulp2–KIM-3A and ctf3-2A cells", "setting": "[3]", "value": "elevated sensitivity"}, {"measurement": "viability/sensitivity of cells lacking both Ulp2–kinetochore interactions", "setting": "[2]", "value": "much more sensitive"}]}
{"molecule": "B1", "values": [{"measurement": "Kd", "setting": "[4]", "value": "~900", "unit": "nM"}]}
{"molecule": "B2", "values": [{"measurement": "binding result", "setting": "[5]", "value": "binds"}]}
{"molecule": "B3", "values": [{"measurement": "binding result", "setting": "[5]", "value": "binds"}]}
{"molecule": "B4", "values": [{"measurement": "binding result", "setting": "[5]", "value": "binds"}]}
{"molecule": "B5", "values": [{"measurement": "Ulp2–KIM interaction with Ctf3-2A in pulldown", "setting": "[6]", "value": "Ctf3-2A does not support the Ulp2–KIM interaction"}]}
{"molecule": "B6", "values": [{"measurement": "pulldown of Ctf3 from yeast cell extract", "setting": "Ctf3", "value": "Ctf3, but not Ctf3-2A, binds Ulp2"}]}
